This is an account of results in ChEMBL document CHEMBL3865824, “New (E)-1-alkyl-1H-benzo[d]imidazol-2-yl)methylene)indolin-2-ones: Synthesis, in vitro cytotoxicity evaluation and apoptosis inducing studies” (Eur J Med Chem, 2016).

Data set [1] is described as follows: Cell cycle arrest in human MDA-MB-231 cells assessed as accumulation at G0/G1 phase at 4 uM after 24 hrs by propidium iodide staining based FACS analysis (reference value: 50.4 %). Format: functional. In outline: (§1)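 MDA-MB-231 at 1×10^6 cells/well treated with 1, 2 or 4 µM for 24 h, with a DMSO control. Cells harvested by trypsin, washed with PBS and fixed in 70% ethanol for 30 min at 4 °C. Stained 15 min at room temperature in the dark with PI buffer containing Triton X and DNase-free RNase A. Analysed by flow cytometry; G0/G1, S and G2/M fractions quantified.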

Data set [2] can be described thus: Cytotoxicity against human DU145 cells assessed as reduction in cell viability after 48 hrs by MTT assay. Conditions: DU-145, 48 h. The format is functional, cell-based. The procedure, abridged: (§2)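 Cells grown in DMEM or MEM with 10% FBS at 37 °C, 5% CO2. Seeded at 1×10^4 cells/well, incubated 48 h, then exposed to compound for 48 h with vehicle control. MTT (5 mg/mL stock) added for 4 h; formazan dissolved in DMSO, absorbance read at 570 nm. Preliminary screen at 50 µM. Compounds giving >50% inhibition were tested for dose-response curves; IC50 derived by linear regression of % inhibition versus concentration. Mean of three independent experiments in triplicate.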
Background: Tetrazolium dyes change colour on reduction, which living cells bring about.

Data set [3] is described as follows: Cytotoxicity against human BT549 cells assessed as reduction in cell viability after 48 hrs by MTT assay. The format is functional, cell-based. Conditions: BT-549, 48 h. In outline:
as §2

The nature of data set [4]: Cytotoxicity against human MDA-MB-231 cells assessed as reduction in cell viability after 48 hrs by MTT assay. The format is functional, cell-based. The conditions noted are these: MDA-MB-231, 48 h. In outline: as §2
Data set [5] is described as follows: Cytotoxicity against human MCF7 cells assessed as reduction in cell viability after 48 hrs by MTT assay. Conditions: MCF7, 48 h. The format is functional, cell-based. In outline: as §2
A short description of data set [6]: Cytotoxicity against human A549 cells assessed as reduction in cell viability after 48 hrs by MTT assay. Format: functional, cell-based. The conditions noted are these: A549, 48 h. In outline: as §2
Data set [7] is described as follows: Cell cycle arrest in human MDA-MB-231 cells assessed as accumulation at G2/M phase at 4 uM after 24 hrs by propidium iodide staining based FACS analysis (reference value: 26 %). Format: functional. The procedure, abridged: as §1
(A flow cytometer gives signals particle by particle.)

The nature of data set [8]: Cell cycle arrest in human MDA-MB-231 cells assessed as accumulation at S phase at 4 uM after 24 hrs by propidium iodide staining based FACS analysis (reference value: 24.6 %). Format: functional. The procedure, abridged:
as §1

Data set [9] can be described thus: Cytotoxicity against human PC3 cells assessed as reduction in cell viability after 48 hrs by MTT assay. Format: functional, cell-based. The conditions noted are these: PC-3, 48 h. In outline: as §2
A short description of data set [10]: Cytotoxicity against […] cells assessed as reduction in cell viability after 48 hrs by MTT assay. The format is functional, cell-based. Conditions: 4T1, 48 h. In outline:
as §2

A short description of data set [11]: Cytotoxicity against HGC cells assessed as reduction in cell viability after 48 hrs by MTT assay. The format is functional, cell-based. Conditions: Homo sapiens. In outline:
as §2

The nature of data set [12]: Cytotoxicity against human MCF10A cells assessed as reduction in cell viability after 48 hrs by MTT assay. Format: toxicity, cell-based, MCF-10A. The procedure, abridged: as §2
Data set [13] can be described thus: Selectivity ratio of IC50 for human MCF10A cells to IC50 for […] cells. The format is ADME, cell-based, MCF-10A. Conditions: MCF10A cells versus 4TI cells, read-out: Ratio IC50.
Data set [14] can be described thus: Selectivity ratio of IC50 for human MCF10A cells to IC50 for human MDA-MB-231 cells. The format is ADME, cell-based, MCF-10A. The conditions noted are these: MCF10A cells versus MDA-MB-231 cells, read-out: Ratio IC50.
A short description of data set [15]: Cytotoxicity against human DU145 cells assessed as growth inhibition at 50 uM after 48 hrs by MTT assay relative to control. The conditions noted are these: DU-145, 48 h, read-out: GI. Format: functional. In outline:
as §2

Data set [16] is described as follows: Cytotoxicity against human PC3 cells assessed as growth inhibition at 50 uM after 48 hrs by MTT assay relative to control. The format is functional. The conditions noted are these: PC-3, 48 h, read-out: GI. In outline: as §2
The nature of data set [17]: Cytotoxicity against […] cells assessed as growth inhibition at 50 uM after 48 hrs by MTT assay relative to control. The format is functional. The conditions noted are these: Mus musculus, 4T1, 48 h; read-out: GI. In outline: as §2
A short description of data set [18]: Cytotoxicity against human BT549 cells assessed as growth inhibition at 50 uM after 48 hrs by MTT assay relative to control. The format is functional. Conditions: BT-549, 48 h, read-out: GI. In outline:
as §2

The nature of data set [19]: Cytotoxicity against human MDA-MB-231 cells assessed as growth inhibition at 50 uM after 48 hrs by MTT assay relative to control. Format: functional. Conditions: MDA-MB-231, 48 h, read-out: GI. In outline: as §2
Data set [20] can be described thus: Cytotoxicity against human MCF7 cells assessed as growth inhibition at 50 uM after 48 hrs by MTT assay relative to control. Format: functional. The conditions noted are these: MCF7, 48 h, read-out: GI. The procedure, abridged:
as §2

Data set [21] can be described thus: Cytotoxicity against human A549 cells assessed as growth inhibition at 50 uM after 48 hrs by MTT assay relative to control. Format: functional. The conditions noted are these: A549, 48 h, read-out: GI. In outline:
as §2

Data set [22] is described as follows: Cytotoxicity against HGC cells assessed as growth inhibition at 50 uM after 48 hrs by MTT assay relative to control. Conditions: Homo sapiens, read-out: GI. Format: functional. In outline:
as §2

The nature of data set [23]: Selectivity ratio of IC50 for human MCF10A cells to IC50 for human DU145 cells. The format is ADME, cell-based, MCF-10A. Conditions: MCF10A cells versus DU145 cells, read-out: Ratio IC50.
A short description of data set [24]: Selectivity ratio of IC50 for human MCF10A cells to IC50 for human A549 cells. Conditions: MCF10A cells versus A549 cells, read-out: Ratio IC50. The format is ADME, cell-based.
Data set [25] in a line: Selectivity ratio of IC50 for human MCF10A cells to IC50 for human PC3 cells. Format: ADME, cell-based, MCF-10A. The conditions noted are these: MCF10A cells versus PC3 cells, read-out: Ratio IC50.
Data set [26] can be described thus: Selectivity ratio of IC50 for human MCF10A cells to IC50 for human BT549 cells. Format: ADME, cell-based, MCF-10A. Conditions: MCF10A cells versus BT549 cells, read-out: Ratio IC50.
Data set [27] in a line: Selectivity ratio of IC50 for human MCF10A cells to IC50 for human MCF7 cells. Format: ADME, cell-based, MCF-10A. The conditions noted are these: MCF10A cells versus MCF7 cells, read-out: Ratio IC50.
Data set [28] in a line: Selectivity ratio of IC50 for human MCF10A cells to IC50 for HGC cells. The format is ADME, cell-based, MCF-10A. The conditions noted are these: MCF10A cells versus HGC cells, read-out: Ratio IC50.

By IC50 is commonly meant the concentration at which inhibition is half-maximal. Consider `CCN(CC)CCNC(=O)c1c(C)[nH]c(/C=C2\C(=O)Nc3ccc(F)cc32)c1C` [SUNITINIB], for which the Activity amounted to 67.6% in [1], 13.9% in data set [7] and 18.3% in data set [8]. Further, the IC50 worked out at 16.4 µM in [2]; 15.5 µM in data set [3]; 7.44 µM in [4]; 23.8 µM in [5]; 14.4 µM in data set [6].
Regarding `Cc1ccc2c(c1)/C(=C\c1nc3ccccc3n1C(C)C)C(=O)N2`, the IC50 turned out to be 14 µM in data set [9]; 13.3 µM in data set [2]; 9.36 µM in data set [10]; 23.7 µM in [3]; 7.23 µM in data set [4]; 16.3 µM in data set [5]. The figures for the IC50 in data set [6] and in [11] were 23 µM and 14.6 µM, respectively. In [12], the IC50 at 48 h was 99.7 µM. Also, the values for the selectivity ratio in data set [13] and in [14] were 10.6 and 14, respectively. Further, the inhibition of growth at 50 µM in data set [15], in data set [16], in data set [17], in data set [18], in [19] and in data set [20] was above 50% in each case. The inhibition of growth at 50 µM in [21] and in data set [22] was above 50% in each case.
As to `CC(C)n1c(/C=C2/C(=O)Nc3ccc(F)cc32)nc2ccccc21`, the IC50 in data set [9] was 20.8 µM; in data set [2] it was 24.5 µM; in data set [10], 25.8 µM; in data set [3], 26.7 µM; in [4], 22.7 µM; in data set [5] it was 29 µM. Further, the IC50 is 28.4 µM in data set [6] and 28 µM in data set [11]. In addition, the IC50 at 48 h in data set [12] is above 100 µM. Moreover, the inhibition of growth at 50 µM in data set [15], in data set [16], in data set [17], in data set [18], in data set [19] and in data set [20] was above 50% throughout. The inhibition of growth at 50 µM in data set [21] and in [22] was above 50% throughout.
As to `CCn1c(/C=C2/C(=O)Nc3ccc(C)cc32)nc2ccccc21`, the IC50 is 38.6 µM in data set [9]; 39.3 µM in data set [2]; 39.4 µM in [10]; above 50 µM in [3]; 40.6 µM in data set [4]; above 50 µM in data set [5]. The IC50 in data set [6] and in [11] was above 50 µM throughout. The inhibition of growth at 50 µM was above 50% in data set [15]; above 50% in data set [16]; above 50% in data set [17]; below 50% in [18]; above 50% in data set [19]; below 50% in data set [20]. Also, the inhibition of growth at 50 µM in data set [21] and in data set [22] was below 50% each time.
In the case of `CC(C)n1c(/C=C2/C(=O)Nc3ccc(Cl)cc32)nc2ccccc21`, the IC50 was 38.1 µM in data set [9]; 36.4 µM in data set [2]; 35.7 µM in data set [10]; 35.1 µM in data set [3]; 25.1 µM in [4]; 24 µM in data set [5]. Also, the results for the IC50 in data set [6] and in data set [11] were 35.2 µM and 32.8 µM, respectively. For the same molecule, the IC50 at 48 h in data set [12] was 68.8 µM. Also, the selectivity ratio in [23], in [13], in data set [14], in [24], in data set [25] and in data set [26] was 2 to 3 each time. Further, the selectivity ratio in [27] and in [28] was 2 to 3 throughout. Moreover, the inhibition of growth at 50 µM in [15], in data set [16], in data set [17], in data set [18], in [19] and in data set [20] was above 50% throughout. The inhibition of growth at 50 µM in data set [21] and in data set [22] was above 50% in each case.
